Test results reported in ChEMBL document CHEMBL1136012, “Synthesis and structure-activity relationships of novel 7-substituted 1,4-dihydro-4-oxo-1-(2-thiazolyl)-1,8-naphthyridine-3-carboxylic acids as antitumor agents. Part 1” (J Med Chem, 2002).
In brackets after ≈: the same amount, converted by molar mass.

Legend:
P388 [1] = test: Cytotoxic activity of compound against Murine P388 Leukemia; assay type: functional, cell-based, Mus musculus
Procedure, shortened: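 Murine P388 cells were cultured in EMEM with 10% FBS, 2 mM glutamine, 50 units/mL penicillin and 50 μg/mL streptomycin. They were seeded at (1–2) × 10^4 cells/mL without preincubation and exposed to varying concentrations for 72 h at 37 °C, 5% CO2. MTT was then added for 4 h, formazan dissolved in DMSO and read at 570/690 nm.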

P388 [2] = test: […] antitumor activity of compound against P388 leukemia cells at a dose of 50 mg/kg; assay type: functional, Mus musculus
Procedure, shortened: (§1)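 In vivo study: BDF1 mice received 10^6 P388 leukemia cells ip as diluted ascites fluid. Test compounds were suspended in 0.4% CMC and given ip on days 1 and 5 after implantation, with seven mice per group. The endpoint is T/C% = median survival time of the treated group / median survival time of controls × 100.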

P388 [3] = test: […] antitumor activity of compound against P388 leukemia cells at a dose of 3.13 mg/kg; assay type: functional, Mus musculus; procedure, shortened: as §1
P388 [4] = test: In vitro antitumor activity of compound against P388 leukemia cells at a dose of […] mg/kg; assay type: functional, Mus musculus; set-up: concentration or dose not given beside the values
A-427 = test: Cytotoxic activity of compound against A-427 lung human tumor cell line; assay type: functional, cell-based
Procedure, shortened: (§2)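 Cells were kept in EMEM with 10% FBS, 2 mM glutamine, NEAA and 1 mM sodium pyruvate. They were seeded at (1–2) × 10^4 cells/mL and preincubated for 24 h. They were then exposed to graded concentrations for 72 h at 37 °C in 5% CO2. MTT was added for a further 4 h and the formazan dissolved in DMSO, with absorbance at 570/690 nm.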

G-361 = test: Cytotoxic activity of compound against G-361 melanoma human tumor cell line; assay type: functional, cell-based
Procedure, shortened: (§3)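 Culture was in McCoy's 5A with 10% FBS. Cells were seeded at (1–2) × 10^4 cells/mL, preincubated for 24 h, then incubated with various concentrations for 72 h at 37 °C under 5% CO2. MTT was added for 4 h and the formazan dissolved in DMSO, with A570 read against 690 nm.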

[5] = Cytotoxic activity of compound against SCaBER bladder squamous human tumor cell line; assay type: functional, cell-based; procedure, shortened: as §2
HT-29 = test: Cytotoxic activity of compound against HT-29 colon human tumor cell line; assay type: functional, cell-based; procedure, shortened: as §3
SK-OV-3 = test: Cytotoxic activity of compound against SK-OV-3 ovary human tumor cell line; assay type: functional, cell-based; conditions: SK-OV-3, Female gonad
Procedure, shortened: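 SK-OV-3 cells were maintained in McCoy's 5A with 15% FBS. After seeding at (1–2) × 10^4 cells/mL and 24 h preincubation, wells received graded concentrations for 72 h at 37 °C, 5% CO2. A 4 h MTT incubation followed, with DMSO solubilization and absorbance at 570/690 nm.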

[6] = Cytotoxic activity of compound against AZ-521 stomach human tumor cell line; assay type: functional
Procedure, shortened: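 AZ-521 cells were grown in EMEM with 10% FBS, 2 mM glutamine and NEAA. They were plated at (1–2) × 10^4 cells/mL and preincubated for 24 h, then treated with a range of concentrations for 72 h at 37 °C, 5% CO2. After a 4 h MTT step, the formazan was dissolved in DMSO and read at 570 nm (reference 690 nm).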

P388 [7] = test: […] antitumor activity f compound against P388 leukemia cells at a dose of […] mg/kg; assay type: functional, Mus musculus
P388 [8] = test: […] antitumor activity of compound against P388 leukemia cells at a dose of 6.25 mg/kg; assay type: functional, Mus musculus; procedure, shortened: as §1
[9] = Mus musculus, P388, read-out: IC50

Compound: Cl.NCCSc1nc2c(cc1F)c(=O)c(C(=O)O)cn2-c1nccs1
- IC50 (P388 [1]; [9]): > 10 µg/mL

Compound: Cl.NC1CCN(c2nc3c(cc2F)c(=O)c(C(=O)O)cn3-c2ncc(Br)s2)C1 (stereo not given)
- IC50 (P388 [1]; [9]): 0.085 µg/mL

Compound: CO[C@@H]1CN(c2nc3c(cc2F)c(=O)c(C(=O)O)cn3-c2nccs2)C[C@@H]1N.Cl
- IC50 (P388 [1]; [9]): 0.084 µg/mL

Compound: CO[C@H]1CN(c2nc3c(cc2F)c(=O)c(C(=O)O)cn3-c2nccs2)C[C@@H]1N.Cl (stereo in doubt; (S,S)-43j)
- IC50 (P388 [1]; p388): 0.023 µg/mL

Compound: CN(C)C1CCN(c2nc3c(cc2F)c(=O)c(C(=O)O)cn3-c2nccs2)C1.Cl (stereo not given)
- T/C (P388 [2]): 225%
- IC50 (P388 [1]; [9]): 0.057 µg/mL
- T/C (P388 [3]): 138%
- T/C (P388 [4]): 175%

Compound: Cl.O=C(O)c1cn(-c2nccs2)c2nc(N3CCCC3)c(F)cc2c1=O
- IC50 (P388 [1]; [9]): 0.08 µg/mL

Compound: Cl.N[C@H]1CCN(c2nc3c(cc2F)c(=O)c(C(=O)O)cn3-c2nccs2)C1
- IC50 (P388 [1]; [9]): 0.028 µg/mL

Compound: Cl.NC1CCN(c2nc3c(cc2F)c(=O)c(C(=O)O)cn3-c2nccs2)CC1
- IC50 (P388 [1]; [9]): 1.63 µg/mL

Compound: CC(C)(C)c1csc(-n2cc(C(=O)O)c(=O)c3cc(F)c(N4CCC(N)C4)nc32)n1.Cl (stereo not given)
- IC50 (P388 [1]; [9]): 0.88 µg/mL

Compound: CO[C@H]1CN(c2nc3c(cc2F)c(=O)c(C(=O)O)cn3-c2nccs2)C[C@@H]1N.Cl (stereo in doubt; 43j)
- T/C (P388 [2]): >375%
- IC50 (A-427): 0.42 µg/mL
- IC50 (G-361): 0.4 µg/mL
- IC50 [5]: 0.78 µg/mL
- IC50 (HT-29): 2.1 µg/mL
- IC50 (P388 [1]; [9]): 0.038 µg/mL
- IC50 (SK-OV-3): 1.1 µg/mL
- T/C (P388 [3]): 138%
- T/C (P388 [4]): 238%
- IC50 [6]: 0.58 µg/mL

Compound: Cl.NC1CCN(c2nc3c(cc2F)c(=O)c(C(=O)O)cn3-c2ccno2)C1 (stereo not given)
- IC50 (P388 [1]; [9]): 9.4 µg/mL

Compound: Cc1cnc(-n2cc(C(=O)O)c(=O)c3cc(F)c(N4CCC(N)C4)nc32)s1.Cl (stereo not given)
- IC50 (P388 [1]; [9]): 0.26 µg/mL

Compound: Cl.NC1CCN(c2nc3c(cc2F)c(=O)c(C(=O)O)cn3C2CC2)C1 (stereo not given)
- IC50 (P388 [1]; [9]): 7.9 µg/mL

Compound: Cl.NCCNc1nc2c(cc1F)c(=O)c(C(=O)O)cn2-c1nccs1
- IC50 (P388 [1]; [9]): > 10 µg/mL

Compound: Cl.NCC1CCN(c2nc3c(cc2F)c(=O)c(C(=O)O)cn3-c2nccs2)C1 (stereo not given)
- IC50 (P388 [1]; [9]): 0.101 µg/mL

Compound: Cl.NC1CCN(c2nc3c(cc2F)c(=O)c(C(=O)O)cn3-c2ncc(Cl)s2)C1 (stereo not given)
- IC50 (P388 [1]; [9]): 0.094 µg/mL

Compound: Cl.NCC1CN(c2nc3c(cc2F)c(=O)c(C(=O)O)cn3-c2nccs2)CCO1 (stereo not given)
- IC50 (P388 [1]; [9]): 1.73 µg/mL

Compound: Cl.NC1CCN(c2cc3c(cn2)c(=O)c(C(=O)O)cn3-c2nccs2)C1 (stereo not given)
- IC50 (P388 [1]; [9]): > 1 µg/mL

Compound: Cl.NC1CCN(c2nc3c(cc2F)c(=O)c(C(=O)O)cn3-c2nc3ccccc3s2)C1 (stereo not given)
- IC50 (P388 [1]; [9]): 0.049 µg/mL

Compound: Cl.O=C(O)c1cn(-c2nccs2)c2nc(N3CCC(O)C3)c(F)cc2c1=O (stereo not given)
- T/C (P388 [2]): 225%
- T/C (P388 [7]): 175%
- IC50 (P388 [1]; [9]): 0.036 µg/mL
- T/C (P388 [3]): 138%

Compound: COc1cc([C@@H]2c3cc4c(cc3[C@@H](O[C@@H]3O[C@@H]5CO[C@@H](C)O[C@H]5[C@H](O)[C@H]3O)[C@H]3COC(=O)[C@H]23)OCO4)cc(OC)c1O [ETOPOSIDE]
- T/C (P388 [2]): >375%
- IC50 (A-427): 0.095 µg/mL (≈ 0.161 µM)
- IC50 (G-361): 0.28 µg/mL (≈ 0.476 µM)
- IC50 [5]: 0.31 µg/mL (≈ 0.527 µM)
- IC50 (P388 [1]; [9]): 0.0085 µg/mL (≈ 0.0144 µM)
- IC50 (SK-OV-3): 0.95 µg/mL (≈ 1.61 µM)
- T/C (P388 [3]): 175%
- T/C (P388 [4]): 250%
- IC50 [6]: 0.08 µg/mL (≈ 0.136 µM)

Compound: Cl.NC1CCN(c2nc3c(cc2F)c(=O)c(C(=O)O)cn3-c2ccc(F)cc2)C1 (stereo not given)
- IC50 (P388 [1]; [9]): 2.1 µg/mL

Compound: Cl.NC1CCN(c2c(F)cc3c(=O)c(C(=O)O)cn(-c4nccs4)c3c2F)C1 (stereo not given)
- IC50 (P388 [1]; [9]): 55 µg/mL

Compound: Cl.NC1CCN(c2nc3c(cc2F)c(=O)c(C(=O)O)cn3-c2nc(-c3ccccc3)cs2)C1 (stereo not given)
- IC50 (P388 [1]; [9]): 0.052 µg/mL

Compound: Cl.NC1CCN(c2nc3c(cc2F)c(=O)c(C(=O)O)cn3-c2nncs2)C1 (stereo not given)
- IC50 (P388 [1]; [9]): 5.5 µg/mL

Compound: COc1cccc2c1C(=O)c1c(O)c3c(c(O)c1C2=O)C[C@@](O)(C(=O)CO)C[C@@H]3O[C@H]1C[C@H](N)[C@H](O)[C@H](C)O1 [DOXORUBICIN]
- T/C (P388 [8]): 293%
- IC50 (P388 [1]; [9]): 0.004 µg/mL (≈ 0.00736 µM)
- T/C (P388 [3]): 235%

Compound: Cl.O=C(O)c1cn(-c2nccs2)c2nc(N3CC[C@@H](O)C3)c(F)cc2c1=O
- IC50 (P388 [1]; [9]): 0.065 µg/mL

Compound: COc1ccccc1N1CCN(c2nc3c(cc2F)c(=O)c(C(=O)O)cn3-c2nccs2)CC1.Cl
- IC50 (P388 [1]; [9]): > 1 µg/mL

Compound: Cl.Cn1nccc1-n1cc(C(=O)O)c(=O)c2cc(F)c(N3CCC(N)C3)nc21 (stereo not given)
- IC50 (P388 [1]; [9]): > 10 µg/mL

Compound: Cl.NC1C=CC[C@H]2CN(c3nc4c(cc3F)c(=O)c(C(=O)O)cn4-c3nccs3)C[C@@H]12 (stereo not given in full)
- IC50 (P388 [1]; [9]): 0.15 µg/mL
